The source made the active and inactive calls. No cut-off for these calls is given here.
Legend:
[1] = Toxicity in human MKL-1 cells xenografted NSG mouse assessed as effect on activity at 50 mg/kg, ip administered daily for 3 weeks; format: organism-based; conditions: in vivo, 504 h
Method in brief: (§1)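 Mice with subcutaneous xenografts dosed i.p. daily for 3 weeks (vehicle 10% 2-hydroxypropyl-β-cyclodextrin in water) and monitored daily. Toxicity judged from body weight, food and water intake, activity and general examination.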

[2] = Toxicity in human MKL-1 cells xenografted NSG mouse assessed as effect on general examination at 50 mg/kg, ip administered daily for 3 weeks; format: organism-based; conditions: in vivo, 504 h; method in brief: as §1
[3] = Toxicity in human MKL-1 cells xenografted NSG mouse assessed as effect on body weight at 50 mg/kg, ip administered daily for 3 weeks; format: organism-based; conditions: in vivo, 504 h; method in brief: as §1
[4] = Toxicity in human MKL-1 cells xenografted NSG mouse assessed as effect on food intake at 50 mg/kg, ip administered daily for 3 weeks; format: organism-based; conditions: in vivo, 504 h; method in brief: as §1
[5] = tested on: Mus musculus; experiment: In vivo disruption of BRD4 occupancy at the putative c-Myc super-enhancer region in human MCC-3 cells xenografted NSG mouse at 50 mg/kg, ip administered daily for 3 weeks and measured post-last dose by ChIP-qPCR analysis; format: functional, organism-based
Method in brief: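 Frozen xenograft tumours crosslinked with 1% formaldehyde for 10 min, quenched with 0.125 M glycine, lysed and sonicated. Anti-BRD4 IP on anti-rabbit IgG beads. SYBR qPCR with primers at the putative c-Myc super-enhancer, plus control regions 5000 bp up- and downstream. 3 biological replicates, vehicle versus treated.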

[6] = Toxicity in human MKL-1 cells xenografted NSG mouse assessed as effect on water intake at 50 mg/kg, ip administered daily for 3 weeks; format: organism-based; conditions: in vivo, 504 h; method in brief: as §1
[7] = Toxicity in human MCC-3 cells xenografted NSG mouse assessed as effect on food intake at 50 mg/kg, ip administered daily for 3 weeks; format: organism-based; conditions: in vivo, 504 h; method in brief: as §1
[8] = tested on: MCC-3; experiment: Antitumor activity against human MCC-3 cells xenografted in NSG mouse assessed as reduction in c-Myc expression at 50 mg/kg, ip administered daily for 3 weeks and measured post-last dose by immunoblotting method; format: functional, organism-based
Method in brief: (§2)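 Tumours excised at endpoint from NSG mice bearing subcutaneous flank xenografts (~100 mm3 at randomisation), dosed i.p. daily for 3 weeks, vehicle 10% 2-hydroxypropyl-β-cyclodextrin in water. Lysates resolved by SDS-PAGE, electroblotted to PVDF (200V, 2 h). Membranes blocked in 5% milk, primary antibody overnight at 4°C, then secondary 1 h, and detected by ECL.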

[9] = tested on: MCC-3; experiment: Antitumor activity against human MCC-3 cells xenografted in NSG mouse assessed as effect on H3K27Ac expression at 50 mg/kg, ip administered daily for 3 weeks and measured post-last dose by immunoblotting method; format: functional, organism-based; method in brief: as §2
[10] = Toxicity in human MCC-3 cells xenografted NSG mouse assessed as effect on water intake at 50 mg/kg, ip administered daily for 3 weeks; format: organism-based; conditions: in vivo, 504 h; method in brief: as §1
[11] = Toxicity in human MCC-3 cells xenografted NSG mouse assessed as effect on body weight at 50 mg/kg, ip administered daily for 3 weeks; format: organism-based; conditions: in vivo, 504 h; method in brief: as §1
[12] = Toxicity in human MCC-3 cells xenografted NSG mouse assessed as effect on general examination at 50 mg/kg, ip administered daily for 3 weeks; format: organism-based; conditions: in vivo, 504 h; method in brief: as §1
[13] = Antitumor activity against human MCC-3 cells xenografted in NSG mouse assessed as reduction in tumor volume at 50 mg/kg, ip administered daily for 3 weeks and measured post-last dose by caliper method relative to control; format: functional; parameters: scale not given: the % may be the effect or the level left
[14] = tested on: MCC-3; experiment: Antitumor activity against human MCC-3 cells xenografted in NSG mouse assessed as reduction in c-Myc mRNA expression at 50 mg/kg, ip administered daily for 3 weeks and measured post-last dose by qRT-PCR analysis; format: functional, organism-based
Method in brief: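 Excised xenograft tumours from NSG mice dosed i.p. daily for 3 weeks (vehicle 10% 2-hydroxypropyl-β-cyclodextrin in water) versus vehicle group. c-Myc mRNA measured by qRT-PCR on 3 biological replicates.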

[15] = Toxicity in human MCC-3 cells xenografted NSG mouse assessed as effect on activity at 50 mg/kg, ip administered daily for 3 weeks; format: organism-based; conditions: in vivo, 504 h; method in brief: as §1
[16] = tested on: MCC-3; experiment: Antitumor activity against human MCC-3 cells xenografted in NSG mouse assessed as effect on BRD4 expression at 50 mg/kg, ip administered daily for 3 weeks and measured post-last dose by immunoblotting method; format: functional, organism-based; method in brief: as §2
[17] = Antitumor activity against human MKL-1 cells xenografted in NSG mouse assessed as reduction in tumor volume at 50 mg/kg, ip administered daily for 3 weeks and measured post-last dose by caliper method relative to control; format: functional; parameters: scale not given: the % may be the effect or the level left
Method in brief: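 NSG mice with subcutaneous flank xenografts (MKL-1: 2 × 10^7 cells in matrigel), randomised at ~100 mm3 (n ≥ 7 per group). Dosed i.p. daily for 3 weeks; vehicle 10% 2-hydroxypropyl-β-cyclodextrin in water. Calipers, volume = L2 × W/2; final tumour volume, mean ± SEM, Mann-Whitney test.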

## Cc1sc2c(c1C)C(c1ccc(Cl)cc1)=N[C@@H](CC(=O)OC(C)(C)C)c1nnc(C)n1-2
[1]
  Activity: Non-Toxic
[2]
  Activity: Non-Toxic
[3]
  Activity: Non-Toxic
[4]
  Activity: Non-Toxic
[5]
  Activity: Active
[6]
  Activity: Non-Toxic
[7]
  Activity: Non-Toxic
[8]
  Activity: Active
[9]
  Activity: inactive
[10]
  Activity: Non-Toxic
[11]
  Activity: Non-Toxic
[12]
  Activity: Non-Toxic
[13]
  Activity: 75.6%
[14]
  Activity: Active
[15]
  Activity: Non-Toxic
[16]
  Activity: inactive
[17]
  Activity: 48.9%
